# Laboratory results published in ChEMBL document CHEMBL1131316, “Potent antagonists of somatostatin: synthesis and biology” (J Med Chem, 1998).
# Positions of bridges follow the written chain, without caps; N, C: chain ends. Non-standard residues stand in square brackets, D forms with d. Residues, ends and D or L forms follow the SMILES beside them. Phe(4-NO2) = N[C@@H](Cc1ccc([N+](=O)[O-])cc1)C(=O)O; dDip = N[C@@H](C(=O)O)C(c1ccccc1)c1ccccc1; Dip = N[C@H](C(=O)O)C(c1ccccc1)c1ccccc1; 2Nal = N[C@@H](Cc1ccc2ccccc2c1)C(=O)O; d2Nal = N[C@H](Cc1ccc2ccccc2c1)C(=O)O; 3Pal = N[C@@H](Cc1cccnc1)C(=O)O
# Key:
# [1] = molecular target: Somatostatin receptor type 1 (Homo sapiens, UniProt P30872); assay: Binding affinity towards cloned human somatostatin 1 (hsst) receptor
# Sequence of Somatostatin receptor type 1 (P30872 whole entry): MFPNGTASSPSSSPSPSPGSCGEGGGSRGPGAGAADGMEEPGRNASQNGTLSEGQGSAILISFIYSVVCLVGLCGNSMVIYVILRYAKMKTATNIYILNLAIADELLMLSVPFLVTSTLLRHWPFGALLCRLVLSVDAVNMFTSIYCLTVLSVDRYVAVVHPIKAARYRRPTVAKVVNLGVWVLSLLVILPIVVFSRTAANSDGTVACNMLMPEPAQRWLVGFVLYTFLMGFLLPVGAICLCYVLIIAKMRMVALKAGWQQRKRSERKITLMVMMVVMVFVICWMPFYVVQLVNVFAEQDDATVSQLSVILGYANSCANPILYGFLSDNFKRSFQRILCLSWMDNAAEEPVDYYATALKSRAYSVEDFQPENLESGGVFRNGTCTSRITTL
# Summary of the method: (§1)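 Membranes from CHO-K1 cells stably transfected with the human receptor subtype (calcium phosphate transfection, G418 selection), homogenised and washed in Tris-HCl. Separated by filtration on PEI-soaked GF/C filters; nonspecific binding with 1.0 µM SRIF.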
# [2] = molecular target: Somatostatin receptor type 2 (Homo sapiens, UniProt P30874); assay: Binding affinity towards cloned human somatostatin 2 (hsst) receptor; summary of the method: as §1
# Sequence of Somatostatin receptor type 2 (P30874 whole entry): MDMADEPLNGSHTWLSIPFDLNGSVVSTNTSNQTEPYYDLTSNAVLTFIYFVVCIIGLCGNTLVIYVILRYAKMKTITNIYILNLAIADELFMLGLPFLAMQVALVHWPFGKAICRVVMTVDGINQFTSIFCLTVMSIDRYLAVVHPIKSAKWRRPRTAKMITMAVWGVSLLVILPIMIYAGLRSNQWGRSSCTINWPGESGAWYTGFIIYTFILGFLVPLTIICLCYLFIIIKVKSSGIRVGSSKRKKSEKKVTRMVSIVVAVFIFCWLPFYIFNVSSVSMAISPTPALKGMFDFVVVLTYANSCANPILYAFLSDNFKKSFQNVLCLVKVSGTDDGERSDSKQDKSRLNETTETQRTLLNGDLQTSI
# [3] = molecular target: Somatostatin receptor type 3 (Homo sapiens, UniProt P32745); assay: Binding affinity towards cloned human somatostatin 3 (hsst) receptor; summary of the method: as §1
# Sequence of Somatostatin receptor type 3 (P32745 whole entry): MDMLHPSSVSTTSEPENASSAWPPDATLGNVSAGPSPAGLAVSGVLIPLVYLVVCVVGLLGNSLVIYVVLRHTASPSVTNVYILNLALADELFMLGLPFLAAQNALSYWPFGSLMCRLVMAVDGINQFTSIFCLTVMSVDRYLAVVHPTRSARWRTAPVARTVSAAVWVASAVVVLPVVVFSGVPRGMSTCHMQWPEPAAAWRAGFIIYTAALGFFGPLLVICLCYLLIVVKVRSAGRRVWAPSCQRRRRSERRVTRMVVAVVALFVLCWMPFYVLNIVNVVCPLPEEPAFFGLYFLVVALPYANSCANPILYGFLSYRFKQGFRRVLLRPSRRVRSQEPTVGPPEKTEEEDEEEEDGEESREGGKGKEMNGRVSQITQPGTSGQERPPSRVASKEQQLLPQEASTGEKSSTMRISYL
# [4] = molecular target: Somatostatin receptor type 4 (Homo sapiens, UniProt P31391); assay: Binding affinity towards cloned human somatostatin 4 (hsst) receptor
# Sequence of Somatostatin receptor type 4 (P31391 whole entry): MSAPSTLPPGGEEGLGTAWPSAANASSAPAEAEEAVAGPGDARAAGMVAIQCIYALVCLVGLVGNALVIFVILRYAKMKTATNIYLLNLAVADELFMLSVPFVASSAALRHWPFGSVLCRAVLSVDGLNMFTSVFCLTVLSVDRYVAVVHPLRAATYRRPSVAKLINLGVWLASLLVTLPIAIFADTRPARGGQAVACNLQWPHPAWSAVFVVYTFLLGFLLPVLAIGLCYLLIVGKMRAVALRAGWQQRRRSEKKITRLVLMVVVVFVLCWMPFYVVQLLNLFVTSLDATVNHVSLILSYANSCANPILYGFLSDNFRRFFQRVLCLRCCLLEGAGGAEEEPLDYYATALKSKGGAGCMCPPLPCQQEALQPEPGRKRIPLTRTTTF
# [5] = molecular target: Somatostatin receptor type 5 (Homo sapiens, UniProt P35346); assay: Binding affinity towards cloned human somatostatin 5 (hsst) receptor; summary of the method: as §1
# Sequence of Somatostatin receptor type 5 (P35346 whole entry): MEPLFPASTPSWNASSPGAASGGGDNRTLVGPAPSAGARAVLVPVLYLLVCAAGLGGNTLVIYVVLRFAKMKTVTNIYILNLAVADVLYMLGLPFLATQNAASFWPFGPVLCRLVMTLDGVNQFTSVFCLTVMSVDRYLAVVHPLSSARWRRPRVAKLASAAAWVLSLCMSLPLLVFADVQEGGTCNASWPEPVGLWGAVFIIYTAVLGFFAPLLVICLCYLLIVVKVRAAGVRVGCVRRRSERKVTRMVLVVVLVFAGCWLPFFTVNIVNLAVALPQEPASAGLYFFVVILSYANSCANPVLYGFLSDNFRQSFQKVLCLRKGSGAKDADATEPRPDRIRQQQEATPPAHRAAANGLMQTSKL
# Somatostatin receptor = assay: Compound was tested for in vitro SRIF inhibition of GH release in rats; assay type: functional
# Summary of the method: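 Adult male rat anterior pituitary cells, dispersed with trypsin/DNase, cultured 4-5 days. Then 3 h at 37 °C in medium 199 with 1% BSA, GHRH(1-29)NH2 1 nM and SRIF 1 nM, with analogue at six doses (up to 10 µM, some to 100 µM), triplicate wells. GH in medium measured by double-antibody RIA. Antagonist IC50 taken from n separate dose-response curves.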
IC50 [1] [nM],Ki [2] [nM],IC50 [3] [nM],IC50 [4] [nM],Ki [5] [nM],IC50 (Somatostatin receptor) [nM],Compound
2000,37.6,161,1000,302,,CC(C)[C@@H]1NC(=O)[C@H](CCCCN)NC(=O)[C@@H](Cc2c[nH]c3ccccc23)NC(=O)[C@H](Cc2ccc(O)cc2)NC(=O)[C@H](NC(=O)[C@@H](N)Cc2ccc3ccccc3c2)CSSC[C@@H](C(=O)N[C@@H](Cc2ccc3ccccc3c2)C(N)=O)NC1=O
,,,,,35.3,CC(C)[C@@H]1NC(=O)[C@H](CCCCN)NC(=O)[C@@H](Cc2c[nH]c3ccccc23)NC(=O)[C@H](Cc2ccc(O)cc2)NC(=O)[C@@H](NC(=O)[C@@H](N)Cc2ccc3ccccc3c2)CSSC[C@H](C(=O)N[C@@H](Cc2ccc3ccccc3c2)C(N)=O)NC1=O
1000,797,648,1000,2740,,CC(C)[C@H](NC(=O)[C@H](CCCCN)NC(=O)[C@@H](Cc1c[nH]c2ccccc12)NC(=O)[C@H](Cc1ccc(O)cc1)NC(=O)[C@@H](Cc1ccc(Cl)cc1)NC(=O)[C@@H](N)Cc1ccccc1)C(=O)N[C@@H](Cc1ccccc1)C(=O)N[C@H](C(N)=O)[C@@H](C)O
1000,445,216,1000,1180,,C[C@@H](O)[C@H](NC(=O)[C@H](Cc1ccccc1)NC(=O)[C@@H](NC(=O)[C@H](CCCCN)NC(=O)[C@@H](Cc1c[nH]c2ccccc12)NC(=O)[C@H](Cc1ccc(O)cc1)NC(=O)[C@@H](Cc1ccccc1)NC(=O)[C@@H](N)Cc1ccccc1)[C@@H](C)O)C(N)=O
1000,2550,821,1000,,,CC(C)[C@@H]1NC(=O)[C@H](CCCCN)NC(=O)[C@@H](Cc2c[nH]c3ccccc23)NC(=O)[C@H](Cc2ccc(O)cc2)NC(=O)[C@H](NC(=O)[C@H](N)Cc2ccccc2)C(C)(C)SSC[C@@H](C(=O)N[C@H](C(N)=O)[C@@H](C)O)NC1=O
1000,1000,1000,1000,1000,,CC(=O)N[C@@H]1CSSC[C@@H](C(=O)N[C@H](C(N)=O)[C@@H](C)O)NC(=O)[C@H](C(C)C)NC(=O)[C@H](CCCCN)NC(=O)[C@@H](Cc2c[nH]c3ccccc23)NC(=O)[C@H](Cc2ccc(O)cc2)NC1=O
1000,183,140,1000,,,CC[C@@H]1NC(=O)[C@H](CCCCN)NC(=O)[C@@H](Cc2c[nH]c3ccccc23)NC(=O)[C@H](Cc2ccc(O)cc2)NC(=O)[C@H](NC(=O)[C@H](N)Cc2ccccc2)CSSC[C@@H](C(=O)N[C@H](C(N)=O)[C@@H](C)O)NC1=O
723,34.8,5.6,,28,,C[C@@H](O)[C@@H]1NC(=O)[C@H](CCCCN)NC(=O)[C@@H](Cc2c[nH]c3ccccc23)NC(=O)[C@H](Cc2ccccc2)NC(=O)[C@H](Cc2ccccc2)NC(=O)[C@H](N)CSSC[C@H](C(N)=O)NC(=O)[C@H](Cc2ccccc2)NC1=O
1000,566,1360,1000,1000,,C[C@@H](O)[C@H](NC(=O)[C@@H]1CSSC[C@@H](NC(=O)[C@H](N)Cc2ccccc2)C(=O)N[C@@H](Cc2cccnc2)C(=O)N[C@H](Cc2c[nH]c3ccccc23)C(=O)N[C@@H](CCCCN)C(=O)N[C@@H]([C@@H](C)O)C(=O)N1)C(N)=O
,,,,,56,CC(C)[C@@H]1NC(=O)[C@H](CCCCN)NC(=O)[C@@H](Cc2c[nH]c3ccccc23)NC(=O)[C@H](Cc2cccnc2)NC(=O)[C@H](NC(=O)[C@@H](N)Cc2ccc3ccccc3c2)CSSC[C@@H](C(=O)N[C@@H](Cc2cccc(-c3ccccc3)c2)C(N)=O)NC1=O
1000,435,1230,1000,,,CC(C)NC(=O)[C@@H]1CSSC[C@@H](NC(=O)[C@@H](N)Cc2ccc3ccccc3c2)C(=O)N[C@@H](Cc2ccc(O)cc2)C(=O)N[C@H](Cc2c[nH]c3ccccc23)C(=O)N[C@@H](CCCCN)C(=O)N[C@@H](C(C)C)C(=O)N1
,,,,,108600,CC(C)[C@@H]1NC(=O)[C@H](CCCCN)NC(=O)[C@@H](Cc2c[nH]c3ccccc23)NC(=O)[C@H](Cc2ccc(O)cc2)NC(=O)[C@H](NC(=O)[C@@H](N)Cc2ccc3ccccc3c2)CSSC[C@@H](C(=O)NC(C)(C)C)NC1=O
1000,526,619,1000,178,,CC(C)[C@H](NC(=O)[C@H](CCCCN)NC(=O)[C@@H](Cc1c[nH]c2ccccc12)NC(=O)[C@H](Cc1ccc(O)cc1)NC(=O)[C@@H](Cc1ccc(Cl)cc1)NC(=O)[C@H](N)Cc1ccc2ccccc2c1)C(=O)N[C@@H](Cc1ccccc1)C(=O)N[C@@H](Cc1ccc2ccccc2c1)C(N)=O
1000,,404,,1000,,CC(C)[C@@H]1NC(=O)[C@H](CCCCN)NC(=O)[C@@H](Cc2c[nH]c3ccccc23)NC(=O)[C@H](Cc2ccc(O)cc2)NC(=O)[C@@H](C)N(C)C(=O)[C@H](Cc2ccccc2)NC1=O
1000,1000,1610,1000,1960,,CC(C)[C@H](NC(=O)[C@H](CCCCN)NC(=O)[C@@H](Cc1c[nH]c2ccccc12)NC(=O)[C@H](Cc1ccc(O)cc1)NC(=O)[C@@H](Cc1ccc(Cl)cc1)NC(=O)[C@@H](N)Cc1ccc2ccccc2c1)C(=O)N[C@@H](Cc1ccccc1)C(=O)N[C@@H](Cc1ccc2ccccc2c1)C(N)=O
1660,82.9,1080,1000,358,,CC(C)[C@@H]1NC(=O)[C@H](CCCCN)NC(=O)[C@@H](Cc2c[nH]c3ccccc23)NC(=O)[C@H](Cc2ccc(O)cc2)NC(=O)[C@H](NC(=O)[C@H](N)Cc2ccc3ccccc3c2)CSSC[C@@H](C(=O)N[C@H](Cc2ccc3ccccc3c2)C(N)=O)NC1=O
588,77.2,649,1000,221,,CC(C)[C@@H]1NC(=O)[C@H](CCCCN)NC(=O)[C@@H](Cc2c[nH]c3ccccc23)NC(=O)[C@H](Cc2ccc(O)cc2)NC(=O)[C@H](NC(=O)[C@@H](N)Cc2c[nH]c3ccccc23)CSSC[C@@H](C(=O)N[C@H](Cc2ccc3ccccc3c2)C(N)=O)NC1=O (H-W[dC]Y[dW]KVC[d2Nal]-NH2; disulfide 2-7)
1090,,1200,1000,1000,,CC(C)[C@@H]1NC(=O)[C@H](CCCCN)NC(=O)[C@@H](Cc2c[nH]c3ccccc23)NC(=O)[C@H](Cc2c[nH]cn2)NC(=O)[C@H](NC(=O)[C@@H](N)Cc2ccc3ccccc3c2)CSSC[C@@H](C(=O)N[C@@H](C(N)=O)C(c2ccccc2)c2ccccc2)NC1=O (H-[2Nal][dC]H[dW]KVC[dDip]-NH2; disulfide 2-7)
1000,355,903,1000,1000,,CC(C)[C@@H]1NC(=O)[C@H](CCCCN)NC(=O)[C@@H](Cc2c[nH]c3ccccc23)NC(=O)[C@H](Cc2cccnc2)NC(=O)[C@H](NC(=O)[C@@H](N)Cc2ccc3ccccc3c2)CSSC[C@@H](C(=O)N[C@H](C(N)=O)C(c2ccccc2)c2ccccc2)NC1=O (H-[2Nal][dC][3Pal][dW]KVC[Dip]-NH2; disulfide 2-7)
3220,23.4,177,632,101,,CC(C)[C@@H]1NC(=O)[C@H](CCCCN)NC(=O)[C@@H](Cc2c[nH]c3ccccc23)NC(=O)[C@H](Cc2ccc(O)cc2)NC(=O)[C@H](NC(=O)[C@@H](N)Cc2ccc([N+](=O)[O-])cc2)CSSC[C@@H](C(=O)N[C@@H](Cc2ccc(O)cc2)C(N)=O)NC1=O (H-[Phe(4-NO2)][dC]Y[dW]KVCY-NH2; disulfide 2-7)
245,35.3,235,757,529,,CC(C)[C@@H]1NC(=O)[C@H](CCCCN)NC(=O)[C@@H](Cc2c[nH]c3ccccc23)NC(=O)[C@H](Cc2cccnc2)NC(=O)[C@H](NC(=O)[C@@H](N)Cc2ccc([N+](=O)[O-])cc2)CSSC[C@@H](C(=O)N[C@@H](Cc2ccc(O)cc2)C(N)=O)NC1=O (H-[Phe(4-NO2)][dC][3Pal][dW]KVCY-NH2; disulfide 2-7)
1000,139,1000,1000,,,CC(C)[C@@H]1NC(=O)[C@H](CCCCN)NC(=O)[C@@H](Cc2c[nH]c3ccccc23)NC(=O)[C@H](Cc2ccc(O)cc2)NC(=O)[C@@H](NC(=O)[C@H](N)Cc2ccc3ccccc3c2)CSSC[C@H](C(=O)N[C@@H](Cc2ccc3ccccc3c2)C(N)=O)NC1=O (stereo in doubt; 27)

Compound,IC50 [1] [nM],Ki [2] [nM],IC50 [3] [nM],IC50 [4] [nM],Ki [5] [nM],IC50 (Somatostatin receptor) [nM]
CC(C)[C@@H]1NC(=O)[C@H](CCCCN)NC(=O)[C@@H](Cc2c[nH]c3ccccc23)NC(=O)[C@H](Cc2ccc(O)cc2)NC(=O)[C@H](NC(=O)[C@H](N)Cc2ccc3ccccc3c2)CSSC[C@@H](C(=O)N[C@H](C(N)=O)[C@@H](C)O)NC1=O,1580,306,,,,
CC(C)[C@@H]1NC(=O)[C@H](CCCCN)NC(=O)[C@@H](Cc2c[nH]c3ccccc23)NC(=O)[C@H](Cc2ccc(O)cc2)NC(=O)[C@@H](NC(=O)[C@H](N)Cc2ccc3ccccc3c2)CSSC[C@H](C(=O)N[C@H](C(N)=O)[C@@H](C)O)NC1=O,4840,350,1000,,,
CC(C)[C@@H]1NC(=O)[C@H](CCCCN)NC(=O)[C@@H](Cc2c[nH]c3ccccc23)NC(=O)[C@H](Cc2ccc(O)cc2)NC(=O)[C@H](NC(=O)[C@@H](N)Cc2ccc3ccccc3c2)CSSC[C@@H](C(=O)N[C@H](C(N)=O)[C@@H](C)O)NC1=O,2160,118,733,,,
